# Source: PubChem BioAssay (Columbia University Molecular Screening Center)
# INS promoter act: activators of insulin promoter-driven GFP, primary screen, imaging, TRM-6 cells (human fetal islet line), eGFP reporter, cell count. 130,000 tested, 0.81% active. activation, % at 2 µM. AID 1296, 2008. plate-scaled: unstimulated 0, stimulated control 100;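 active = activation at 2 µM above a set limit, confirmed on inspection of the cell images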;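 also: share of cells whose green reporter signal exceeds an intensity cutoff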
#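 System – TRM-6 insulin promoter–eGFP reporter cells · Probe or stimulus – 0.75 µM tamoxifen as reporter inducer · Dosing – single-point 2 µM compound dose · Incubation – tamoxifen pre-incubation 15 h overnight, then compound exposure 48 h at 37 °C · Measured by – fixed-cell fluorescence microscopy, eGFP plus Hoechst · Evaluation – percent GFP-positive cells normalized to per-plate controls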
# Active calls of the source: *. The sample as a whole holds a higher share of hits than the screen did.
SMILES,INS promoter act
Cc1cc(=O)oc(C)c1C(=O)NCc1ccco1,-9
Cc1cc(NC(=O)c2c(F)cccc2F)n(-c2nc3ccccc3[nH]2)n1,9
CCN1CCCC1CNC(=O)C(=O)NC(C)C (stereo not drawn),-8
Cc1oc(-c2ccccc2F)nc1CN1CCC(C(=O)NC2CCCc3ccccc32)CC1 (stereo not drawn),-86
CCNS(=O)(=O)c1ccc(NC(=O)c2ccccc2OCC)cc1,206
C#C[C@]1(O)CC[C@H]2[C@@H]3CCc4cc(OC)ccc4[C@H]3CC[C@@]21C,-5
O=c1cc(CS(=O)(=O)c2ccccc2)nc(-c2ccncc2)[nH]1,331*
COc1cccc(OC)c1C(=O)N1CCN(S(=O)(=O)c2ccc(C)cc2)CC1,7
O=C(O)C1=C(C(=O)Nc2cccc(C(F)(F)F)c2)CCCC1,7
Cc1nn(Cc2ccccc2)c(Cl)c1C(=O)OCC(=O)NC(=O)NC12CC3CC(CC(C3)C1)C2,-6
CC1NC(=S)N(C2CCCCC2)C1=O (stereo not drawn),7
CN1C(=O)CC(C(=O)O)SC1=Nc1ccc(F)cc1 (stereo not drawn),425*
CCOC(=O)c1c(C)nc2c(c1-c1cc(OC)c(OC)c(OC)c1)C(=O)c1ccccc1-2,-1
Cc1cc(Br)c(NC(=O)CCl)c(Br)c1,3
N#C/C(=C/c1ccncc1)c1nc2ccccc2s1,128
COc1ccc(NC(=O)/C(Cl)=C(/Cl)S(=O)Cc2ccccc2Cl)cn1 (stereo not drawn),669*
COc1ccc(C(=O)CSc2nnc(-c3cc(C)cc(C)c3)o2)cc1,3
CC(=O)/C(=C/c1ccc(N(C)C)cc1)C(=O)c1ccccc1,6
COC(=O)CCC(=O)NN1C(=O)c2ccccc2C1=O,10
CCOC(=O)Cc1csc(NC(=O)CSc2nnc3ccccn23)n1,9
O=C(NCC1CCCO1)c1cc(-c2ccc(Cl)cc2Cl)on1 (stereo not drawn),86*
CC1=C(C(=O)OCc2ccccc2)C(c2ccsc2)NC(=O)N1C (stereo not drawn),5
CCOc1cc(C(=O)Nc2ccccc2N2CCN(S(C)(=O)=O)CC2)cc(OCC)c1OCC,23
COCCSc1nnc(NC(=O)c2cc(C(=O)OC)cc([N+](=O)[O-])c2)s1,7
CCOc1ccc(-c2cc(C(=O)N3CCN(c4ccccn4)CC3)c3ccccc3n2)cc1,740*
SMILES,INS promoter act
S=C(NCCc1ccccc1)NCc1cccs1,-8
CC(C)Cc1ccc(/C=C/C(=O)N2CCCCC2)cc1,-3
COc1ccc(CNC(=O)C(c2cccs2)N(Cc2ccco2)C(=O)Cc2cccs2)cc1 (stereo not drawn),284
Cc1ccc(NC(=O)C2C(c3ccccc3)C=CC(c3ccccc3)C2C(=O)O)cc1 (stereo not drawn),6
COc1ccccc1CC(=O)Nc1cc(Cl)ccc1O,-5
CC1CCCCC1NC(=O)C1CCN(S(=O)(=O)c2cccc3nsnc23)CC1 (stereo not drawn),0
Cc1cccc(C)c1N(CC(O)Cn1c2ccccc2c2ccccc21)S(C)(=O)=O (stereo not drawn),89*
Cc1oc(-c2ccc(Cl)cc2)nc1CN1CCC(C(=O)NCc2cccs2)CC1,-3
Cc1ccc(NC(=O)Cn2cnc3c(nnn3Cc3ccc(F)cc3)c2=O)cc1,5
Fc1cccc(-c2cc3nc4c(c(N5CCC6(CC5)OCCO6)n3n2)CCCC4)c1,-4
Cc1cccc(NC(=O)/C(C#N)=C/c2ccc(Sc3ccccc3)o2)c1C,-100
Cc1noc(NS(=O)(=O)c2ccc(NC(=O)CSc3n[nH]c(-c4ccccc4)n3)cc2)c1C,154*
Cc1cc(C)n(CC(O)Cn2c3ccc(Br)cc3c3cc(Br)ccc32)c(=O)n1 (stereo not drawn),77*
Cc1ccc(S(=O)(=O)N2CCCCC2)cc1NC(=O)CSc1nccn1C,146
CCOC(=O)c1cc2ccc(OC)cc2oc1=O,5
CCc1nnc(NC(=O)CSc2ccc(-c3ccco3)nn2)s1,115
Cc1ccc(OCC(=O)Nc2ccc(S(=O)(=O)N3CCN(C)CC3)cc2)cc1,406*
O=C(CSc1ccc(-c2ccccc2)nn1)N1CCOCC1,7
O=C(Nc1ccccc1)Nc1ccccc1C(=O)NCc1ccccc1,77*
COn1c(SCc2ccc(Cl)cc2)nc2ccccc2c1=O,77*
Cc1nnc(SCC(=O)O)s1,8
N#C/C(=C/c1ccc(N2CCCCC2)o1)C(=O)Nc1ccc2ccccc2c1,186
CCOc1cccc(N(C(=O)Cc2cccs2)C(C(=O)NC2CCCCC2)c2cccn2C)c1 (stereo not drawn),133
O=C(c1ccco1)N1CCCN(C(=O)c2ccco2)CC1,-23
Cc1ccc(CNC(=O)Cn2cccc2C(=O)c2ccccc2)cc1,5
CCN(CC)CCNC(=O)C(=O)NCC1OCCN1S(=O)(=O)c1ccc2c(c1)OCCO2 (stereo not drawn),-9
COC(=O)C1CCN(C(=O)CCCOc2ccccc2)CC1,123
O=[N+]([O-])c1ccc(S(=O)(=O)CC2CSc3nc4ccccc4n32)cc1 (stereo not drawn),-3
C=CCNC(=O)C(=O)c1cccn1-c1ccsc1C(=O)OC,0
